Assay results pooled from the literature.
Lines come from different studies, so protocols differ.
Target: Mitogen-activated protein kinase kinase kinase 14 (MAP3K14, Homo sapiens, UniProt Q99558)

COc1ncccc1-c1cnn2ccc(N3CCN(C(=O)OC(C)C)CC3)nc12 — remaining binding (binding; competition with immobilised ligand; 1 µM): 100%
CC(C)(C)c1cc(C=C(C#N)C#N)cc(Br)c1O — remaining activity (enzyme activity; inhibitor; 0.5 µM): 97.3%
Cn1cc(-c2cc(F)cc(N3CCn4c(cc5c4CCCC5)C3=O)c2CO)cc(Nc2ccc(N3CCN(C4COC4)CC3)cn2)c1=O — inhibition (enzyme activity; inhibitor; 0.1 µM): 6%
O=c1[nH]c2ccccc2n1C1CCN(Cc2ccc(-c3[nH]c4cc5ncnc5cc4nc3-c3ccccc3)cc2)CC1 — remaining signal (cell-free assay; 0.5 µM): 96.8%
Cn1cncc1[C@](O)(COc1ccc(C#N)cc1-c1ccc(OC(F)(F)F)cc1)c1ccc(C#N)cc1 — remaining binding (cell-free assay; competition with immobilised ligand; 1 µM): 88%
Cn1cc(-c2cccc(N3CCc4c(sc5c4CC(C)(C)C5)C3=O)c2CO)cc(Nc2ccncn2)c1=O — inhibition (enzyme activity; inhibitor; 1 µM): -3%
N#CC1(c2ccccn2)CCN(Cc2cc(C(=O)O)c(=O)n3ccccc23)CC1 — remaining binding (cell-free assay; competition with immobilised ligand; 1 µM): 73%
Nc1ncc(-c2nc(N3CCOCC3)nc(N3CCOCC3)n2)c(C(F)F)n1 — remaining binding (binding; competition with immobilised ligand; 10 µM): 70%
